# Source: ChEMBL document CHEMBL2331500, “Bioactive flavaglines and other constituents isolated from Aglaia perviridis” (J Nat Prod, 2013)
# Columns and labels:
# [1] = target: Transcription factor p65 (Homo sapiens) (UniProt Q04206); assay: Inhibition of NF-kappaB p65 (unknown origin) by ELISA
# [2] = system: HT-29; assay: Cytotoxicity against human HT-29 cells; assay type: functional; details: read-out: ED50 (the source's name)
# Outline: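 HT-29 human colon cancer cells, run by a previously described protocol on all isolates. Growth inhibition was reported as ED50, and a positive control compound was run alongside.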
# [3] = Cytotoxicity against human CCD-112CoN cells; assay type: cell-based; details: read-out: ED50 (the source's name)
# Sequence of Transcription factor p65 (Homo sapiens) (Q04206 whole entry): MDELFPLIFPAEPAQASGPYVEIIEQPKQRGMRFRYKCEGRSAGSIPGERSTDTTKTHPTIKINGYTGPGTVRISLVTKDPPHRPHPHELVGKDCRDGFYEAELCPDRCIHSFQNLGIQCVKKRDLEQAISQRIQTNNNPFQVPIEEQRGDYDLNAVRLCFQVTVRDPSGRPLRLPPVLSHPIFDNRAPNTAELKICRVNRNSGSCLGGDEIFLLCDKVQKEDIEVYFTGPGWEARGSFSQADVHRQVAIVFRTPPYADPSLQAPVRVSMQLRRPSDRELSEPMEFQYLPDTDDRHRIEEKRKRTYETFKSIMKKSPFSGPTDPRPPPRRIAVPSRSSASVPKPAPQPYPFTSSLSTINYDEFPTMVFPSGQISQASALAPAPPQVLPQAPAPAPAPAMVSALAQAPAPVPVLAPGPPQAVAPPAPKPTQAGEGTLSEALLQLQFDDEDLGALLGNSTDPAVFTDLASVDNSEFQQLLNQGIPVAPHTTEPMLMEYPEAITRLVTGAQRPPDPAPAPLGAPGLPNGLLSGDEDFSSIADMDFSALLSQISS
Structure (SMILES),ED50 [1],"EC50 ([2]; Homo sapiens, HT-29)",CC50 [3],EC50 [2]
COc1ccc([C@@]23Oc4cc(OC)cc(OC)c4[C@]2(OC)[C@H](O)C[C@H]3c2ccccc2)cc1,> 20 µM,> 10 µM,–,–
CC1(C)[C@H](O)CC[C@]2(C)[C@H]3CC[C@@H]4[C@@H]([C@]5(C)CCC(=O)O5)CC[C@@]4(C)[C@]3(C)CC[C@@H]12 [CABRALEAHYDROXYLACTONE],> 20 µM,> 10 µM,–,–
COC(=O)[C@H]1[C@@H](O)[C@@]2(OC)c3c(OC)cc(OC)cc3O[C@@]2(c2ccc(OC)cc2)[C@@H]1c1ccccc1,> 20 µM,4.9 µM,> 50 µM,–
CC1=CC(O)N(CCCCNC(=O)/C=C/c2ccccc2)C1=O (configuration not stated) [GIGANTAMIDE A],> 20 µM,> 10 µM,–,–
CC(C)=CC(=O)[C@@H](O)[C@@H](C)[C@H]1CC[C@@]2(C)[C@@H]3CC[C@H]4C(C)(C)[C@@H](O)CC[C@@]45C[C@@]35CC[C@]12C [PERVIRIDISINOL A],> 20 µM,> 10 µM,–,–
C=C(CC[C@@H](CO)[C@H]1CC[C@@]2(C)[C@@H]3CC[C@H]4[C@H](C)[C@@H](O)CC[C@@]45C[C@@]35CC[C@]12C)C(C)C [PERVIRIDISINOL C],> 20 µM,> 10 µM,–,–
COC(=O)[C@H]1[C@@H](O)[C@@]2(O)c3c(OC)cc(OC)cc3O[C@@]2(c2ccc3c(c2)OCO3)[C@@H]1c1ccccc1,3.54 µM,0.002 µM,> 50 µM,–
COc1ccc([C@@]23Oc4cc(OC)cc(OC)c4[C@]2(O)[C@H](O)[C@H](C(N)=O)[C@H]3c2ccccc2)cc1 [DIDESMETHYLROCAGLAMIDE],> 20 µM,0.021 µM,> 50 µM,–
C=C(CC[C@@H](CO)[C@H]1CC[C@@]2(C)[C@@H]3CC[C@H]4C(C)(C)[C@@H](O)CC[C@@]45C[C@@]35CC[C@]12C)C(C)C,> 20 µM,> 10 µM,–,–
COc1cc2ccc(=O)oc2cc1O [SCOPOLETIN],> 20 µM,> 10 µM,–,–
COC(=O)[C@H]1[C@@H](O)[C@@]2(O)c3c(OC)cc(OC)cc3O[C@@]2(c2ccc(OC)cc2)[C@@H]1c1ccccc1 [AGLAFOLIN],> 20 µM,0.012 µM,> 50 µM,–
COC(=O)[C@H]1[C@@H](OC=O)[C@@]2(O)c3c(OC)cc(OC)cc3O[C@@]2(c2ccc3c(c2)OCO3)[C@@H]1c1ccccc1,–,0.056 µM,> 50 µM,–
CC1=CC(=O)CC(C)(C)[C@H]1CC[C@H](O)CO,> 20 µM,> 10 µM,–,–
COc1cc(OC)c2c(c1)O[C@@]1(c3ccc4c(c3)OCO4)[C@H](c3ccccc3)C[C@@H](O)[C@@]21OC,> 20 µM,0.96 µM,> 50 µM,–
CC(C)=C[C@H](O)[C@@H](O)[C@@H](CO)[C@H]1CC[C@@]2(C)[C@@H]3CC[C@H]4C(C)(C)[C@@H](O)CC[C@@]45C[C@@]35CC[C@]12C [ARGENTEANOL],> 20 µM,> 10 µM,–,–
COc1ccc([C@@]23Oc4cc(OC)cc(OC)c4[C@]2(O)[C@H](O)C[C@H]3c2ccccc2)cc1 [ROCAGLAOL],0.005 µM,0.0007 µM,> 50 µM,–
COC(=O)[C@H]1[C@@H](OC=O)[C@@]2(O)c3c(OC)cc(OC)cc3O[C@@]2(c2ccc(OC)cc2)[C@@H]1c1ccccc1,> 20 µM,0.019 µM,> 50 µM,–
COc1ccc([C@@]23Oc4cc(OC)cc(OC)c4[C@]2(O)[C@H](O)[C@H](C(=O)N(C)C)[C@H]3c2ccccc2)cc1 [ROCAGLAMIDE],–,0.005 µM,> 50 µM,–
COc1ccc([C@]23Oc4cc(OC)cc(OC)c4[C@](O)(C2O)[C@@H](c2ccccc2)[C@@H]3C(=O)NCCCCNC(=O)/C(C)=C/CO)cc1 (stereo in doubt; 1) [listing 1 of 2 here],> 20 µM,–,–,–
CC(=O)O[C@H]1C(=O)[C@@]2(C)[C@H]([C@H](OC(=O)c3ccccc3)[C@]3(O)C[C@H](OC(=O)[C@H](O)[C@@H](NC(=O)c4ccccc4)c4ccccc4)C(C)=C1C3(C)C)[C@]1(OC(C)=O)CO[C@@H]1C[C@@H]2O [PACLITAXEL],–,0.001 µM,23 µM,–
COc1ccc([C@]23Oc4cc(OC)cc(OC)c4[C@](O)(C2O)[C@@H](c2ccccc2)[C@@H]3C(=O)NCCCCNC(=O)/C(C)=C/CO)cc1 (stereo in doubt; 1) [listing 2 of 2 here],–,–,–,> 10 µM
CC(C)=C[C@H]1OC[C@@H]([C@H]2CC[C@@]3(C)[C@@H]4CC[C@H]5C(C)(C)[C@@H](O)CC[C@@]56C[C@@]46CC[C@]23C)[C@@H]1O [PERVIRIDISINOL B],> 20 µM,> 10 µM,–,–
COc1cc(OC)c2c(c1)O[C@@]1(c3ccc4c(c3)OCO4)[C@H](c3ccccc3)C[C@@H](O)[C@@]21O,0.33 µM,0.0067 µM,> 50 µM,–
COc1ccc(-c2oc3cc(OC)cc(OC)c3c(=O)c2O)cc1,> 20 µM,> 10 µM,–,–
COc1ccc([C@]23Oc4cc(OC)cc(OC)c4[C@](O)(C2O)[C@@H](c2ccccc2)[C@@H]3C(=O)NCCCCNC(=O)/C(C)=C/CO)cc1 (stereo in doubt; 2) [listing 1 of 2 here],2.4 µM,–,–,–
COc1ccc([C@]23Oc4cc(OC)cc(OC)c4[C@](O)(C2O)[C@@H](c2ccccc2)[C@@H]3C(=O)NCCCCNC(=O)/C(C)=C/CO)cc1 (stereo in doubt; 2) [listing 2 of 2 here],–,–,> 50 µM,0.46 µM
CC(C)[C@H]1CC[C@]2(C)C(=O)CCC(C=O)=C[C@H]12,0.005 µM,> 20 µM,–,–
COC(=O)[C@H]1[C@@H](O)[C@@]2(OC)c3c(OC)cc(OC)cc3O[C@@]2(c2ccc3c(c2)OCO3)[C@@H]1c1ccccc1,> 20 µM,4.7 µM,> 50 µM,–
